Assay results of several laboratories.
Lines come from different studies, so protocols differ. In brackets after ≈: the same amount, converted by molar mass.

| Compound | organism | test | test system | conditions | endpoint | result |
| --- | --- | --- | --- | --- | --- | --- |
| CCOC(=O)c1cc(-c2ccccc2)sc1NC(=O)c1cc(C(F)(F)F)cc(C(F)(F)F)c1 | Mycobacterium tuberculosis | microbial growth, resazurin | H37RV | – | MIC | > 200 µM |
| CC1=NN(CNC(=O)c2ccccn2)C(=O)C1=NNn1c(-c2ccccc2)nc2ccccc2c1=O | Monascus purpureus | microbial growth, broth dilution | – | – | MIC | 104 µM (≈ 50 µg/mL) |
| Cc1cc2nc(C(=O)N3CCNCC3)cc(-c3ccccc3Cl)c2c(C)c1-c1ccncc1 | Mycobacterium tuberculosis | microbial growth | H37RV | – | MIC90 | 10 µM (≈ 4.57 µg/mL) |
| c1ccc2c(N3CCCCC3)nc(-n3cccn3)nc2c1 | Trypanosoma cruzi | parasite growth, imaging | U2OS | intracellular, amastigote | IC50 | 8.96 µM |
| CCOC(=O)c1cc(-c2ccccc2)sc1NC(=O)c1c(F)c(F)c(F)c(F)c1F | Mycobacterium tuberculosis | microbial growth, resazurin | H37RV | – | MIC | > 200 µM |
| O=C(O)c1cn(C2CC2)c2cc(N3CCNCC3)c(F)cc2c1=O | Monascus purpureus | microbial growth, broth dilution | – | – | MIC | 6.25 µM (≈ 2.07 µg/mL) |
| Nc1nc(O)c2ncn(COC(CO)CO)c2n1 | Human betaherpesvirus 5 | cytopathic effect | AD169 | – | IC50 | 0.9 µM |
| CCOC(=O)c1c(NC(=O)c2c(F)c(F)c(F)c(F)c2F)sc2c1CCCC2 | Mycobacterium tuberculosis | microbial growth, resazurin | H37RV | – | IC50 | 13 µM |
| Cc1cc2nccc(-c3cccnc3)c2c(C)c1-c1ccc(CN2CCOCC2)cc1 | Mycobacterium tuberculosis | microbial growth | H37RV | – | MIC90 | 5 µM (≈ 2.05 µg/mL) |
| c1ccc2c(N3CCCCC3)nc(-c3ccncn3)nc2c1 | Trypanosoma cruzi | parasite growth, imaging | U2OS | intracellular, amastigote | IC50 | 32.4 µM |
| CCOC(=O)c1c(NC(=O)c2c(F)c(F)c(F)c(F)c2F)sc2c1CCN(CC)C2 | Mycobacterium tuberculosis | microbial killing | H37RV | 21 days | MBC | < 5 µM |
| COc1ccc(Nc2nc(-c3cccs3)nc3ccccc23)cc1 | Trypanosoma cruzi | parasite growth, imaging | U2OS | intracellular, amastigote | IC50 | 5.87 µM |
| CCOC(=O)c1c(NC(=O)c2c(F)c(F)c(F)c(F)c2F)sc2c1CCN(C(=O)OC(C)(C)C)C2 | Mycobacterium tuberculosis | microbial growth, resazurin | H37RV | 7 days | MIC | > 100 µM |
| CC1(C)S[C@@H]2[C@H](NC(=O)[C@H](N)c3ccccc3)C(=O)N2[C@H]1C(=O)O | Plesiomonas shigelloides | microbial growth, agar dilution | – | 26.93 µM | inhibition | 100% |
| c1ccc(-c2nc(N3CCCC3)c3ccccc3n2)nc1 | Trypanosoma cruzi | parasite growth, imaging | U2OS | intracellular, amastigote | IC50 | 3.1 µM |
| O=C(N[C@@H](Cc1ccccc1)C(=O)c1nc2ccccc2s1)[C@H](Cc1ccccc1)NC(=O)N1CCOCC1 | Trypanosoma cruzi | parasite growth | TULAHUEN | intracellular, amastigote | IC50 | 17.5 µM |
| CC(C)(C)c1nc(N2CCCCC2)c2ccccc2n1 | Trypanosoma cruzi | parasite growth, imaging | U2OS | intracellular, amastigote | IC50 | 21.5 µM |
| Cc1ccc2nc(-c3ccc(Cl)cc3)cn2c1 | Trypanosoma cruzi | parasite growth | TULAHUEN | 6 days, intracellular, amastigote | EC90 | > 5 µM |
| CCCCNC(=O)c1c(N)sc2c1CCN(CC)C2 | Mycobacterium tuberculosis | microbial growth, resazurin | H37RV | – | IC50 | > 300 µM |
| NC(=O)c1cccc(-c2nc(N3CCC(c4ccccn4)C3)c3ccccc3n2)c1 (stereo not drawn) | Trypanosoma cruzi | parasite growth, imaging | U2OS | intracellular, amastigote | IC50 | 9.33 µM |
| CC1=NN(CNc2c(O)c(S(=O)(=O)O)cc3ccccc23)C(=O)C1=NNn1c(-c2ccccc2)nc2ccccc2c1=O | Monascus purpureus | microbial growth, broth dilution | – | – | MIC | 41.8 µM (≈ 25 µg/mL) |
| c1ccc(-c2nc(N3CCC(c4ccccn4)C3)c3ccccc3n2)cc1 (stereo not drawn) | Trypanosoma cruzi | parasite growth, imaging | U2OS | intracellular, amastigote | IC50 | 4.82 µM |
| COc1ccccc1CNC(=O)c1c(N)sc2c1CCCC2 | Mycobacterium tuberculosis | microbial growth, resazurin | H37RV | – | MIC | 316 µM (≈ 100 µg/mL) |
| O=C1NN=C(N=Cc2ccc(O)cc2O)C1=NNn1c(-c2ccccc2)nc2ccccc2c1=O | Monascus purpureus | microbial growth, broth dilution | – | – | MIC | 53.5 µM (≈ 25 µg/mL) |
